# HTRA1 inhibitor: HTRA1 (human) protease inhibition | Q92743 | recombinant HTRA1, FP-rhodamine activity-based probe, fluorescence polarization | inhibition, % at 5.96 µM | 340,000 compounds, 0.5% hits; in the data active means inhibition above about 36%
# pPAFAH inh: pPAFAH (human) enzyme inhibition | Q13093 | 330,000 compounds, 1.5% hits | recombinant pPAFAH, FP-rhodamine probe fluorescence polarization | inhibition, % at 3.39 µM;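 active means inhibition above the mean inhibition across the screen plus 3 SD, cut at about 25% in these data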;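 further: inhibitors block binding of the rhodamine activity-based probe so polarization drops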
# TCR-CD3 inh: human TCR-CD3 binding inhibition | TAMRA-labeled TCR probe fluorescence, biochemical | inhibition, % at 9.4 µM | 360,000 compounds, 0.37% hits | AID 651800; in the data active means inhibition above about 19%;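 further: recombinant mutant TCR 2C K166C tagged with TAMRA read by polarization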
# SIAE inh: blocks human sialic acid acetylesterase. Q9HAT2. SIAE FP-Rh probe binding, fluorescence polarization. inhibition, % at 9.66 µM. 370,000 compounds, 0.69% hits. AID 1053197;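 active means inhibition above a cutoff: mean of compounds within the control limits plus 3 SD of those, cut at about 17% in these data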
# Target sequence (Q9HAT2 whole entry, looked up): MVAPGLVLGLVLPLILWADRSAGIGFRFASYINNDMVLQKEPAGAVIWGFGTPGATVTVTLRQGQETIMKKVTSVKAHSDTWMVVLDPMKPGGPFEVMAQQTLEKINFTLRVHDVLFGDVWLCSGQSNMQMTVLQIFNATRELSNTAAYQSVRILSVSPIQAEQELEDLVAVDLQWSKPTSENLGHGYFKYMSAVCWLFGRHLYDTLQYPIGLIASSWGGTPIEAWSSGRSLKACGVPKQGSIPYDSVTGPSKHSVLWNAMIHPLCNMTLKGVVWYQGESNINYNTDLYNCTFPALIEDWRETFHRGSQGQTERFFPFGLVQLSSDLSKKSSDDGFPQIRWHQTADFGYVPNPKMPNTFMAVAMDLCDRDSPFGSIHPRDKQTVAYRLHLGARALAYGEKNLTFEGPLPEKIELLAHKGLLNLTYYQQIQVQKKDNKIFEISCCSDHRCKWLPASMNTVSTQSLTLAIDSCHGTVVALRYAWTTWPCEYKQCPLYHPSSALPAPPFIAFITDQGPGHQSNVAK
# mABHD4 FP: inhibitors of mouse ABHD4; Q8VD66; purified mABHD4, FP-Rh probe fluorescence polarization; inhibition, % at 8.92 µM; 370,000 compounds, 0.54% hits; AID 720543;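 active means inhibition exceeding the mean over every tested compound plus 3 SD, cut at about 30% in these data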
#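 Assay system: wild-type mouse ABHD4 protein; compound: single nominal dose of 8.92 µM, 0.89% DMSO final; schedule: 45 min + 60 min at 25 °C; measured by: FP readout, ex 525 nm / em 598 nm; evaluation: % inhibition of FP-Rh probe binding versus controls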
# ABHD4 confirm: ABHD4 (mouse) inhibition, FP confirmation. inhibition, % at 8.92 µM. 1,800 compounds, 55% hits. shares compounds with mABHD4 FP. purified mABHD4, FP-Rh probe fluorescence polarization;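 active means mean inhibition across replicates above the hit cutoff set in the primary screen, cut at about 30% in these data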
# Numbers stand for hits; . = inactive; / = not tested or not shown. The list is not random: actives were taken first. Their share in the collection is about 2.3%.
SMILES,HTRA1 inhibitor,pPAFAH inh,TCR-CD3 inh,SIAE inh,mABHD4 FP,ABHD4 confirm
Cc1cccc(N(CC(=O)NCc2ccc3c(c2)OCO3)C(=O)CCC(=O)Nc2ccccn2)c1,.,.,.,.,40,.
COC(=O)[C@]12C[C@H](CC(=O)NCCCN3CCCC3=O)C(=O)N(Cc3ccco3)C1=C[C@H](C(C)(C)C)O[C@@H]2C,/,/,/,.,.,/
COC(=O)c1cc(-c2ccc(OC)c(OC)c2)c(=O)n2c1CCC2,/,/,/,.,.,/
O=S(=O)(N=C1C=CC(=NS(=O)(=O)c2ccccc2)c2ccccc21)c1ccccc1,.,/,.,.,64,76
COc1ccccc1NS(=O)(=O)c1cccc(C(=O)NCC(c2ccccc2OC)N2CCCC2)c1 (stereo not drawn),.,.,.,.,.,/
CC(C)[C@H](NC(=O)OC(C)(C)C)c1nnc(S(=O)(=O)Cc2c(F)cccc2Cl)o1,.,.,.,.,31,.
CC(=O)N(Cc1ccccc1)Cc1nc2sc(C)c(C)c2c(=O)[nH]1,.,.,.,.,.,/
CCSC(=O)N=Nc1ccc(O)cc1,.,/,.,.,33,.
CN1CCc2cccc3c2C1Cc1ccc(O)c(O)c1-3 (stereo not drawn),.,.,.,.,53,.
COc1ccc(OC)c(S(=O)(=O)Nc2cc3c4c(c2)CCN4C(=O)CC3)c1,.,.,.,.,.,/
O=C(CSc1c2c(nc3ccccc13)CCCC2)NCc1ccco1,.,.,.,.,.,/
O=C(NCCNC(=O)c1ccccc1O)c1ccccc1O,.,.,.,.,.,/
Cc1ccccc1NS(=O)(=O)c1cc(C(=O)NCc2ccco2)ccc1C,.,.,.,.,.,/
Cc1cc(C)c(S(=O)(=O)/N=C2\C=C(NS(=O)(=O)c3ccccc3)C(=O)c3ccccc32)c(C)c1,.,.,.,.,45,42
CC(C)(C)N1C(=O)c2ccc(C(=O)O)cc2C1=O,.,.,.,.,.,/
O=C(/C=C/c1ccc([N+](=O)[O-])cc1)/C=C/c1ccco1,.,62,.,.,39,33
CN(C)c1ccc(-c2ccnc3c2CC(C)(C(=O)NCC2CC2)O3)cc1 (stereo not drawn),/,/,.,.,.,/
OC(c1ccccc1)(c1nc(/C=C/c2ccc(C(F)(F)F)cc2)cs1)C(F)(F)F (stereo not drawn),/,/,.,.,.,/
Cc1cccnc1C1=NOC(Cc2ccccc2)C(=O)N1Cc1ccc2c(c1)OCO2 (stereo not drawn),/,/,.,.,.,/
COc1ccc(/C=N/N=C2/NC(=O)C(CC(=O)O)S2)cc1OCc1ccccc1Cl (stereo not drawn),.,.,.,.,.,/
O=C(O)CCN1C(=O)/C(=C2\C(=O)N(Cc3ccc(F)cc3)c3ccccc32)SC1=S,.,.,.,.,.,/
COc1ccc(C(N)c2csc(Nc3ccc(C(F)(F)F)cn3)n2)cc1 (stereo not drawn),/,/,.,.,34,.
CCC[C@@H](CN1CCC[C@H]1CN1C(N)=NC[C@@H]1Cc1ccccc1)N1C[C@@H](Cc2ccccc2)N(CCCC2CCCC2)C1=N,.,.,/,/,/,/
CCOc1ccccc1NC1=CC(=O)CC(c2ccccc2)C1 (stereo not drawn),.,.,.,.,37,.
Cc1ccc2c(c1)N1C(=O)c3ccccc3C1C1=C(CC(C)(C)CC1=O)N2 (stereo not drawn),.,.,.,.,30,46
SMILES,HTRA1 inhibitor,pPAFAH inh,TCR-CD3 inh,SIAE inh,mABHD4 FP,ABHD4 confirm
O=C(O)c1ccc(NC2=C/C(=N/S(=O)(=O)c3ccccc3)c3ccccc3C2=O)cc1,.,/,.,.,48,66
CC[C@@H](C)[C@@H]1CN([C@@H](CN2CCC[C@H]2CN2C(N)=NC[C@H]2CC(C)C)C(C)C)C(=N)N1CCc1ccc(Cl)c(Cl)c1,.,.,.,.,35,46
CCN(CC)S(=O)(=O)c1ccc(O)c(C(=O)OCC(=O)N2c3ccccc3CC2C)c1 (stereo not drawn),.,.,.,.,56,58
Cc1cc(=O)oc2cc(OCC(=O)Nc3ccccc3C(=O)O)ccc12,.,.,.,.,35,39
COc1ccc(/C=N/Nc2cc(C)nc3ccc(OC)cc23)c(OC)c1,.,.,.,.,31,51
COc1ccccc1OCCNC(=O)c1ccc2c(c1)OCCO2,.,.,.,.,31,.
C/C(O)=C\c1nc2ccccc2oc1=O,.,.,.,.,37,.
CCCc1cc(=O)[nH]c(SCC(=O)NC2CCCCC2)n1,.,.,.,.,93,.
COc1ccccc1NS(=O)(=O)c1ccc(O)c(C(=O)OCC(=O)N2c3ccccc3CC2C)c1 (stereo not drawn),.,.,.,.,35,.
O=[N+]([O-])c1ccccc1N=Nc1ccc(O)cc1O,/,/,.,.,32,54
COc1ccc(NS(=O)(=O)c2cccc(C(=O)NNC(=O)NCCCl)c2)cc1,.,.,.,.,.,/
Nc1c(-c2ccc(C(F)(F)F)cc2)nc2ncccn12,/,/,.,.,38,.
CCN(CC)c1ccc(Nc2nc(-c3cccnc3)cs2)cc1,.,.,.,.,30,35
COc1ccc(S[C@]2(C(=O)N(C)C)CC(=O)N(C(=O)C3CC3)[C@@H]2c2ccc(OC)cc2)cc1,/,/,/,.,34.0,32.3
COc1ccc(C(C(=O)N(C)C2CCCC2)N(Cc2ccc(F)cc2)C(=O)c2csc(-c3ccccc3)n2)cc1OC (stereo not drawn),/,/,/,.,.,/
COC(=O)[C@]12C[C@H](CC(=O)NCc3cccc(C(F)(F)F)c3)C(=O)N(Cc3cccc4ccccc34)C1=C[C@H](C(C)C)O[C@@H]2C1CC1,/,/,/,.,.,/
CC(C)CNc1ccc2c(c1)OC[C@H](C)NS2(=O)=O,/,/,.,.,.,/
C[C@H]1CCC[C@@H](O)CC(=O)c2c(O)cc(O)cc2CC(=O)O1,/,/,/,.,.,/
CCC[C@@H](CN1CCC[C@H]1CN1C(N)=NC[C@H]1CC(C)C)N1C[C@@H]([C@H](C)CC)N(CCc2ccc(Cl)c(Cl)c2)C1=N,.,.,.,.,38,34
CC1(C)CC(=O)C2=C(C1)NC1=C(C(=O)c3ccccc31)C2c1cc([N+](=O)[O-])ccc1O (stereo not drawn),.,.,.,.,49,66
O=c1ccc2cc(S(=O)(=O)N3CCN(c4ccccc4)CC3)ccc2[nH]1,.,.,.,.,.,/
CCC[C@@H](CN1CCC[C@H]1CN1C(N)=NC[C@H]1CC(C)C)N1C[C@@H](Cc2ccccc2)N(CCc2ccc(Cl)c(Cl)c2)C1=N,.,.,.,.,30,36
CC(C)(O)C#Cc1ccc(CN2CCN(Cc3ccsc3)C(CCO)C2)s1 (stereo not drawn),.,.,.,.,93,.
CCOC(=O)c1c(C)n2c3c(cc(C)cc13)CCC2,.,.,.,.,31,.
CNc1sc(C(=O)c2ccc(F)cc2)c(N)c1-c1nc2ccccc2s1,.,.,.,.,32,68
CCc1cc2cccc(C)c2nc1SCC(=O)NC1CCCC1,.,.,.,.,.,/
CCCCS(=O)(=O)N1C2=NC3=C(C(=O)N(CCOC)C3=O)C3N(C)c4ccccc4[C@]23C[C@H]1CO (stereo partly drawn),/,/,/,.,.,/
